Assay results as given in PMC2614345 (Toxicology and applied pharmacology, 2008).
Where two headings read alike, the source gives them in different places.

Tests used:
[1] = Biliary excretion of DAPM metabolites; assay type: in vivo, Sprague Dawley rats; conditions: for biliary excretion, male compared to female rats: AUC analysis, 25 and 50 mg/kg DAPM; for AUC for DAPM metabolite elimination in the bile, Females: female rats; for AUC for DAPM metabolite elimination in the bile, Females / AUC for DAPM metabolite elimination in the bile, Males: bile collected 6 h, mean ± SEM, n=4–6; for AUC for DAPM metabolite elimination in the bile, Males: male rats
Outline: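 Sprague Dawley rats of both sexes (12–15 wk) under pentobarbital, with biliary, duodenal and peritoneal cannulas and duodenal taurocholate infusion; 1 h basal bile. Gavage of [14C]-test compound, 25 or 50 mg/kg in 35% ethanol, 2 mL/kg. Bile taken for 6 h in 15-min fractions, deproteinized, then C18 HPLC with UV 254 nm and radioisotope detection. Per-rat nmol-versus-time AUC; group mean ± SEM, n=4–6; two-way ANOVA.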

[2] = test system: rats; conditions: ref Dugas et al., 2001, cited from earlier work
[3] = 25 mg/kg DAPM, ref Dugas et al., 2001, cited from earlier work

SMILES | biliary excretion, male compared to female rats [1] | AUC for DAPM metabolite elimination in the bile, Females ([1]; DAPM 25 mg/kg by gavage) [nmol·h] | AUC for DAPM metabolite elimination in the bile, Females ([1]; DAPM 50 mg/kg by gavage) [nmol·h] | AUC for DAPM metabolite elimination in the bile, Males ([1]; DAPM 25 mg/kg by gavage) [nmol·h] | AUC for DAPM metabolite elimination in the bile, Males ([1]; DAPM 50 mg/kg by gavage) [nmol·h] | threshold dose for observing injury ([2]; female rats) [mg/kg] | threshold dose for observing injury ([2]; male rats) [mg/kg] | maximum rate of biliary excretion of metabolite ([3]; female rats, maximum at 45 min) | maximum rate of biliary excretion of metabolite ([3]; male rats, maximum at 15 min)
Nc1ccc(Cc2ccc(N)cc2)cc1 [DAPM, 4,4’-Methylenedianiline] | biliary excretion in males was likewise greater than that in female rats | 29 ± 14 | 67 ± 31 | 155 ± 22 | 176 ± 74 | 25 | 50 | ~ 9 µg/min*kg | ~ 18 µg/min*kg
CC(=O)Nc1ccc(Cc2ccc(N)cc2)cc1 [Metabolite M5, N-acetyl-DAPM] | greater in male compared to female rats | 39 ± 13 | 132 ± 70 | 175 ± 11 | 259 ± 86 |  |  |  | 
